Reference: ChEMBL document CHEMBL4406880, “Design, synthesis, and bioactivity of dihydropyrimidine derivatives as kinesin spindle protein inhibitors” (Bioorg Med Chem, 2019)

What was measured:
Type in all cases: functional
CCRF-CEM = assay: Growth inhibition of human CCRF-CEM cells assessed as cell viability at 0.1 uM incubated for 48 hrs by sulforhodamine B assay; conditions: read-out: Activity
K562 = assay: Growth inhibition of human K562 cells assessed as cell viability at 100 uM incubated for 48 hrs by sulforhodamine B assay; conditions: K562, 48 h, read-out: Activity
LOX IMVI = assay: Growth inhibition of human LOXIMVI cells assessed as cell viability at 0.001 uM incubated for 48 hrs by sulforhodamine B assay relative to control; conditions: read-out: Activity
A549 = assay: Growth inhibition of human A549/ATCC cells assessed as cell viability at 0.001 uM incubated for 48 hrs by sulforhodamine B assay relative to control; conditions: A549, 48 h, read-out: Activity
NCI-H226 [1] = assay: Growth inhibition of human NCI-H226 cells assessed as cell viability at 0.001 uM incubated for 48 hrs by sulforhodamine B assay relative to control; conditions: NCI-H226, 48 h, read-out: Activity
Hs-578T = assay: Growth inhibition of human Hs 578T cells assessed as cell viability at 100 uM incubated for 48 hrs by sulforhodamine B assay; conditions: read-out: Activity
IGROV-1 = assay: Growth inhibition of human IGROV1 cells assessed as cell viability at 0.1 uM incubated for 48 hrs by sulforhodamine B assay; conditions: IGROV-1, 48 h, read-out: Activity
NCI-H322M = assay: Growth inhibition of human NCI-H322M cells assessed as cell viability at 0.1 uM incubated for 48 hrs by sulforhodamine B assay; conditions: read-out: Activity
PC-3 = assay: Growth inhibition of human PC3 cells assessed as cell viability at 0.1 uM incubated for 48 hrs by sulforhodamine B assay; conditions: PC-3, 48 h, read-out: Activity
HL-60(TB) = assay: Growth inhibition of human HL-60(TB) cells assessed as cell viability at 1 uM incubated for 48 hrs by sulforhodamine B assay; conditions: HL-60, 48 h, read-out: Activity
How it was run: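 NCI-60 five-dose assay, SRB end-point, same culture conditions. Compound is tested at tenfold dilutions of 0.01, 0.1, 1, 10 and 100 µM for 48 h at 37 °C, with DMSO/PBS vehicle controls. Percentage growth at each concentration is taken against untreated cells and a time-zero plate. GI50 is 50% net growth decrease, TGI is total growth inhibition, and LC50 is 50% loss of initial cells.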

UO-31 = assay: Growth inhibition of human UO31 cells assessed as cell viability at 0.1 uM incubated for 48 hrs by sulforhodamine B assay; conditions: UO-31, 48 h, read-out: Activity
RXF 393 = assay: Growth inhibition of human RXF393 cells assessed as cell viability at 1 uM incubated for 48 hrs by sulforhodamine B assay; conditions: RXF 393, 48 h, read-out: Activity
SW-620 = assay: Growth inhibition of human SW620 cells assessed as cell viability at 100 uM incubated for 48 hrs by sulforhodamine B assay; conditions: SW-620, 48 h, read-out: Activity
MCF7 = assay: Growth inhibition of human MCF7 cells assessed as cell viability at 0.1 uM incubated for 48 hrs by sulforhodamine B assay; conditions: MCF7, 48 h, read-out: Activity
OVCAR-4 = assay: Growth inhibition of human OVCAR4 cells assessed as cell viability at 0.001 uM incubated for 48 hrs by sulforhodamine B assay relative to control; conditions: OVCAR-4, 48 h, read-out: Activity
U-251 [2] = assay: Growth inhibition of human U251 cells assessed as cell viability at 0.001 uM incubated for 48 hrs by sulforhodamine B assay relative to control; conditions: U-251, 48 h, read-out: Activity
UACC-62 = assay: Growth inhibition of human UACC62 cells assessed as cell viability at 100 uM incubated for 48 hrs by sulforhodamine B assay; conditions: UACC-62, 48 h, read-out: Activity
OVCAR-8 = assay: Growth inhibition of human OVCAR8 cells assessed as cell viability at 0.1 uM incubated for 48 hrs by sulforhodamine B assay; conditions: OVCAR-8, 48 h, read-out: Activity
NCI-H226 [3] = assay: Growth inhibition of human NCI-H226 cells assessed as cell viability at 0.1 uM incubated for 48 hrs by sulforhodamine B assay; conditions: NCI-H226, 48 h, read-out: Activity
T47D = assay: Growth inhibition of human T47D cells assessed as cell viability at 100 uM incubated for 48 hrs by sulforhodamine B assay; conditions: read-out: Activity
SNB-75 = assay: Growth inhibition of human SNB75 cells assessed as cell viability at 100 uM incubated for 48 hrs by sulforhodamine B assay; conditions: SNB-75, 48 h, read-out: Activity
U-251 [4] = assay: Growth inhibition of human U251 cells assessed as cell viability at 100 uM incubated for 48 hrs by sulforhodamine B assay; conditions: U-251, 48 h, read-out: Activity
NCI-H460 = assay: Growth inhibition of human NCI-H460 cells assessed as cell viability at 0.1 uM incubated for 48 hrs by sulforhodamine B assay; conditions: NCI-H460, 48 h, read-out: Activity
SK-MEL-28 = assay: Growth inhibition of human SK-MEL-28 cells assessed as cell viability at 100 uM incubated for 48 hrs by sulforhodamine B assay; conditions: SK-MEL-28, 48 h, read-out: Activity
MDA-MB-468 = assay: Growth inhibition of human MDA-MB-468 cells assessed as cell viability at 0.001 uM incubated for 48 hrs by sulforhodamine B assay relative to control; conditions: MDA-MB-468, 48 h, read-out: Activity
SF-539 = assay: Growth inhibition of human SF539 cells assessed as cell viability at 100 uM incubated for 48 hrs by sulforhodamine B assay; conditions: SF-539, 48 h, read-out: Activity
NCI-H226 [5] = assay: Growth inhibition of human NCI-H226 cells assessed as cell viability at 1 uM incubated for 48 hrs by sulforhodamine B assay; conditions: NCI-H226, 48 h, read-out: Activity

Q: Which viability at 0.1 µM (CCRF-CEM) does the source give for `CC1=C(C(=O)OCc2ccccc2)C(c2ccc3c(c2)OCO3)n2c(nc3ccccc32)N1` (racemic) here?
A: 98%

Q: And the viability at 100 µM (K562)?
A: 26%

Q: What about the viability at 0.001 µM (LOX IMVI) of the same compound?
A: 93%

Q: And the viability at 0.001 µM (A549)?
A: 95%

Q: And the viability at 0.001 µM (NCI-H226 [1])?
A: 93%

Q: What about the viability at 100 µM (Hs-578T) of the same compound?
A: -24%

Q: And the viability at 0.1 µM (IGROV-1)?
A: 93%

Q: And the viability at 0.1 µM (NCI-H322M)?
A: 99%

Q: And the viability at 0.1 µM (PC-3)?
A: 91%

Q: And the viability at 1 µM (HL-60(TB))?
A: 8%

Q: And the viability at 0.1 µM (UO-31)?
A: 93%

Q: What about the viability at 1 µM (RXF 393) of the same compound?
A: 7%

Q: And the viability at 100 µM (SW-620)?
A: 6%

Q: What about the viability at 0.1 µM (MCF7) of the same compound?
A: 87%

Q: What about the viability at 0.001 µM (OVCAR-4) of the same compound?
A: 82%

Q: What about the viability at 0.001 µM (U-251 [2]) of the same compound?
A: 94%

Q: And the viability at 100 µM (UACC-62)?
A: 30%

Q: And the viability at 0.1 µM (OVCAR-8)?
A: 97%

Q: And the viability at 0.1 µM (NCI-H226 [3])?
A: 97%

Q: And the viability at 100 µM (T47D)?
A: 34%

Q: What about the viability at 100 µM (SNB-75) of the same compound?
A: -24%

Q: And the viability at 100 µM (U-251 [4])?
A: 3%

Q: What about the viability at 0.1 µM (NCI-H460) of the same compound?
A: 100%

Q: What about the viability at 100 µM (SK-MEL-28) of the same compound?
A: 60%

Q: And the viability at 0.001 µM (MDA-MB-468)?
A: 90%

Q: And the viability at 100 µM (SF-539)?
A: 13%

Q: What about the viability at 1 µM (NCI-H226 [5]) of the same compound?
A: 66%
